How the values were obtained:
PARP = PARP cleavage by Western blot in SKBr3; assay type: cell-based; conditions: Homo sapiens, SK-BR-3, read-out: cPARP (PARP cleavage)
In short: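 SK-BR-3 cells grown in DME/F12 with 10% FBS, 1% L-glutamine and penicillin/streptomycin to 60–70% confluence, then exposed to test compound or DMSO vehicle. Lysed in 50 mM Tris pH 7.4, 150 mM NaCl, 1% NP-40; protein by BCA. 10–50 μg lysate run on SDS–PAGE, blotted to nitrocellulose, probed with rabbit anti-PARP p85 fragment (1:500), then peroxidase secondary (1:3000).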

[1] = LC/MS–MS analyses of cellular extracts; assay type: in vitro ADME; conditions: after 10 min of incubation; data not shown
Hsp90 = Hsp90 binding assay; conditions: read-out: Hsp90 binding; binding to SKBr3 cell extracts; competition with GM-Cy3B
Hsp70 = conditions: read-out: Kd for Hsp70; cited from earlier work
Aqueous solubility = assay type: physicochemical
scanMAX 402 kinase panel = experiment: scanMAX kinase screen; assay type: binding; conditions: at 10 μM
In short: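 Competition binding: DNA-tagged kinases (T7 phage in BL21-derived E. coli lysates, or HEK-293-expressed) mixed with biotinylated-ligand streptavidin magnetic beads and test compound (10 μM; 40× DMSO stocks) in SeaBlock/0.17× PBS/Tween 20/6 mM DTT, 1 h RT. Beads washed, eluted 30 min with 0.5 μM free ligand; bound kinase by qPCR. S-score: kinases bound divided by distinct non-mutant kinases tested.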

c-Met = c-Met (Homo sapiens, UniProt P08581); experiment: scanMAX kinase screen, c-Met; assay type: binding; conditions: at 10 μM
In short: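 Kinase-tagged T7 phage (BL21-derived E. coli host) or HEK-293-made DNA-tagged kinase competed against an immobilised active-site ligand on streptavidin magnetic beads, with test compound at 10 μM (from 40× DMSO stock). Run in SeaBlock/PBS/Tween/DTT binding buffer for 1 h at room temperature. Beads then washed and eluted with 0.5 μM non-biotinylated ligand; kinase in eluate quantified by qPCR.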

Sequence of c-Met (P08581 25-1390): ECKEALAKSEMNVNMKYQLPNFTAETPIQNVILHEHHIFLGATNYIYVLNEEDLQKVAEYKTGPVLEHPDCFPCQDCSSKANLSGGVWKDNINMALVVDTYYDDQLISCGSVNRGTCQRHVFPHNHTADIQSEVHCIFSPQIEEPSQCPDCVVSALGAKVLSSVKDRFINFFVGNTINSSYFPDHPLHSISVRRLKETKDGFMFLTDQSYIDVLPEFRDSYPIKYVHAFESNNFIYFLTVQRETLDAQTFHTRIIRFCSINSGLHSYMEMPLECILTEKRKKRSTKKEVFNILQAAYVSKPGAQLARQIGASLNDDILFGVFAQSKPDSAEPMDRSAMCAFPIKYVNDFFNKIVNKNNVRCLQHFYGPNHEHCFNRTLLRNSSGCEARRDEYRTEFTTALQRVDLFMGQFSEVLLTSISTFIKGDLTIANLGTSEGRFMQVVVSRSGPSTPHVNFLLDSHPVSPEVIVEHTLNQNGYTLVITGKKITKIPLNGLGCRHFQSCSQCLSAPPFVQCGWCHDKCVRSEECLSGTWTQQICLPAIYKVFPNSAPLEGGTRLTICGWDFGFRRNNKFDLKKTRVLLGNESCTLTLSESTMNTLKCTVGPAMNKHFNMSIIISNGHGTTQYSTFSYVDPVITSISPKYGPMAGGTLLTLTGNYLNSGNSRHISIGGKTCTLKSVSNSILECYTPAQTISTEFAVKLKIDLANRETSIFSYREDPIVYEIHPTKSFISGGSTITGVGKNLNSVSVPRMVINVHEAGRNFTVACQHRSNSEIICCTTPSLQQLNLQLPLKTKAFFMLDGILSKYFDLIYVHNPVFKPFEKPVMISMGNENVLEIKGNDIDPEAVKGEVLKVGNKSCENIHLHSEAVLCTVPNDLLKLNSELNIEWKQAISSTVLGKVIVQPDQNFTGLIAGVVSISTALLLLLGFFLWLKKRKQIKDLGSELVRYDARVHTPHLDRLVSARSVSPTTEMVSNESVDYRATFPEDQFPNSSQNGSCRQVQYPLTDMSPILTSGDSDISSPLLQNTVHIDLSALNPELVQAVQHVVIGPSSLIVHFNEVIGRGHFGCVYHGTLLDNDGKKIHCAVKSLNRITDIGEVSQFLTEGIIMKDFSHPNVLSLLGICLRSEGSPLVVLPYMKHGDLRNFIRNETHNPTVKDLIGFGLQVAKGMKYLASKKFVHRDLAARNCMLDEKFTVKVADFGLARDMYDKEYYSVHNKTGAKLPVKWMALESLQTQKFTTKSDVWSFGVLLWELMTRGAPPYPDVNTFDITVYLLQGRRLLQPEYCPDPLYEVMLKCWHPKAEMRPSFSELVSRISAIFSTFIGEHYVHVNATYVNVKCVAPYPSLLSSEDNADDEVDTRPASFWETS

IC50 (Hsp90) [µM]	Structure (SMILES)	other results
	O=c1c(O)c(-c2cc(O)c(O)c(O)c2)oc2cc(O)cc(O)c12 [compound 4, myricetin, reference compound]	EC50 (PARP): > 100 µM; stability in the cells (agent detected in cellular extracts) [1]: virtually undetectable
> 500	C=CC(=O)Nc1cccc(Sc2c(OC)nc(N3CCOCC3)nc2OC)c1 [compound 37, N-(3-((4,6-Dimethoxy-2-morpholinopyrimidin-5-yl)thio)phenyl)-acrylamide]	
	Nc1ncnc2c1ncn2[C@@H]1O[C@H](COP(=O)(O)OP(=O)(O)O)[C@@H](O)[C@H]1O [ADP]	Kd (Hsp70): 0.11 to 0.5 µM
> 500	C=CC(=O)Nc1ccnc(Sc2c(OC)nc(N3CCCC3)nc2OC)n1 [27d, N-(2-((4,6-Dimethoxy-2-(pyrrolidin-1-yl)pyrimidin-5-yl)thio)-pyrimidin-4-yl)acrylamide]	aqueous solubility (Aqueous solubility): poor aqueous solubility
> 500	C=CC(=O)Nc1cc(N)nc(Sc2c(OC)nc(N3CCN(C)CC3)nc2OC)n1 [17a, N-(6-Amino-2-((4,6-dimethoxy-2-(4-methylpiperazin-1-yl)-pyrimidin-5-yl)thio)pyrimidin-4-yl)acrylamide]	EC50 (PARP): 2 µM; activity against the scanMAX 402 kinase panel (scanMAX 402 kinase panel): inert; kinase hit in scanMAX screen (c-Met): potential low-affinity kinase hit
> 500	C=CC(=O)Nc1cc(N)nc(Sc2c(OC)nc(N)nc2OC)n1 [compound 31, N-(6-Amino-2-((2-amino-4,6-dimethoxypyrimidin-5-yl)thio)-pyrimidin-4-yl)acrylamide]	
> 500	C=CC(=O)Nc1cc(N)nc(Sc2c(OCC)nc(N3CCCCC3)nc2OCC)n1 [20c, N-(6-Amino-2-((4,6-diethoxy-2-(piperidin-1-yl)pyrimidin-5-yl)-thio)pyrimidin-4-yl)acrylamide]	
> 500	C=CC(=O)Nc1ccnc(Sc2c(C)nc(N3CCN(C)CC3)nc2C)n1 [42a, N-(2-((4,6-Dimethyl-2-(4-methylpiperazin-1-yl)pyrimidin-5-yl)-thio)pyrimidin-4-yl)acrylamide]	EC50 (PARP): 5 µM
> 500	C=C(C)C(=O)Nc1ccnc(Sc2c(C)nc(N3CCN(C)CC3)nc2C)n1 [42c, N-(2-((4,6-Dimethyl-2-(4-methylpiperazin-1-yl)pyrimidin-5-yl)-thio)pyrimidin-4-yl)methacrylamide]	
> 500	C=CC(=O)Nc1cc(N)nc(Sc2c(OCC)nc(N3CCN(C)CC3)nc2OCC)n1 [20a, N-(6-Amino-2-((4,6-diethoxy-2-(4-methylpiperazin-1-yl)-pyrimidin-5-yl)thio)pyrimidin-4-yl)acrylamide]	
	N#Cc1ccc(COC[C@H]2O[C@@H](n3c(NCc4ccc(Cl)c(Cl)c4)nc4c(N)ncnc43)[C@H](O)[C@@H]2O)cc1 [compound 7, reference compound]	Kd (Hsp70): 0.3 µM
> 500	C=CC(=O)Nc1cc(N)nc(Sc2c(OC)nc(N3CCN(C)CC3)nc2OCCOCCOCCOCCO)n1 [45a]	
> 500	C=CC(=O)Nc1ccnc(Sc2c(OC)nc(N3CCN(C)CC3)nc2OC)n1 [27a, N-(2-((4,6-Dimethoxy-2-(4-methylpiperazin-1-yl)pyrimidin-5-yl)-thio)pyrimidin-4-yl)acrylamide]	
> 500	C=CC(=O)Nc1cc(N)nc(Sc2c(OC)nc(N3CCN(CCOCCOCCOCCO)CC3)nc2OC)n1 [44a]	

— paper PMC3983365 (Journal of medicinal chemistry, 2014)
